Assay outcomes from PubChem BioAssay.
PfM18AAP inh: blocks P. falciparum M18 aspartyl aminopeptidase | inhibition, % at 7.35 µM | hit rate 1.2% among 290,000 | recombinant PfM18AAP, H-Glu-NHMec fluorogenic cleavage;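 active = inhibition above the campaign mean inhibition over all tested compounds plus 3 SD, cut at about 28% in these data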
Wee1 stabilizer: human Wee1 degradation inhibition, primary screen; P30291; HeLa Luc-Wee1K328M stability, luciferase luminescence; 100% = proteasome inhibitor MG132 effect; reporter increase, % at 5 µM; hit rate 1.2% among 220,000; AID 1321;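 active = activation above the mean of all tested compounds plus 3 SD, set per screening run, cut at about 8.8% in these data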;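 note: cells exposed to compound for 20 h before luminescence read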
RBBP9 inh: human RBBP9 hydrolase inhibition. recombinant RBBP9, FP-Rh probe fluorescence polarization. inhibition, % at 7.94 µM. hit rate 0.2% among 220,000. AID 1515;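 active = inhibition above the campaign mean of all tested compounds plus 3 SD, cut at about 14% in these data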
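System: RBBP9 protein / Quantity: 2.5 µM RBBP9 dispensing solution, before mixing / Also added: Serine-hydrolase probe FP-Rh, 375 nM pre-mixing / Dosing: 7.94 µM single dose, 0.794% DMSO / Timing: enzyme-compound preincubation 30 min, then probe labeling 45 min, 25 °C / Signal: FP readout at 525/598 nm / Controls: DMSO-treated enzyme wells and wells lacking RBBP9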
TNF death inh: blocks TNF-alpha induced death of Jurkat FADD-/- cells. activation (protection from cell death), % at 10 µM. Jurkat FADD-/- TNF necroptosis rescue, ATP luminescence, 24 h; 0 = TNF only, 100 = no-TNF cells. AID 463075. hit rate 0.068% among 220,000;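 active = activation, meaning protection from cell death, of at least 50% relative to plate controls; inactive = activation below 50%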;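 note: necroptosis triggered by 40 ng/mL TNF-alpha added together with compound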
L929 necroptosis: L929 zVAD cell death inhibition; viability rescue, % at 10 µM; hit rate 0.38% among 220,000; L929 zVAD necroptosis rescue, ATP luminescence, 24 h; with zVAD 60 µM;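 active = activation, scaled between plate controls, above about 75%, limit read from the data; inactive = activation under that limit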
p97 inhibitor: human p97 ATPase inhibition; inhibition, % at 8 µM; recombinant p97 ATPase, Kinase-Glo ATP luminescence, 3 h; hit rate 0.42% among 220,000; AID 1481; in the data active = inhibition above about 15%
Target sequence (P55072 whole entry, looked up): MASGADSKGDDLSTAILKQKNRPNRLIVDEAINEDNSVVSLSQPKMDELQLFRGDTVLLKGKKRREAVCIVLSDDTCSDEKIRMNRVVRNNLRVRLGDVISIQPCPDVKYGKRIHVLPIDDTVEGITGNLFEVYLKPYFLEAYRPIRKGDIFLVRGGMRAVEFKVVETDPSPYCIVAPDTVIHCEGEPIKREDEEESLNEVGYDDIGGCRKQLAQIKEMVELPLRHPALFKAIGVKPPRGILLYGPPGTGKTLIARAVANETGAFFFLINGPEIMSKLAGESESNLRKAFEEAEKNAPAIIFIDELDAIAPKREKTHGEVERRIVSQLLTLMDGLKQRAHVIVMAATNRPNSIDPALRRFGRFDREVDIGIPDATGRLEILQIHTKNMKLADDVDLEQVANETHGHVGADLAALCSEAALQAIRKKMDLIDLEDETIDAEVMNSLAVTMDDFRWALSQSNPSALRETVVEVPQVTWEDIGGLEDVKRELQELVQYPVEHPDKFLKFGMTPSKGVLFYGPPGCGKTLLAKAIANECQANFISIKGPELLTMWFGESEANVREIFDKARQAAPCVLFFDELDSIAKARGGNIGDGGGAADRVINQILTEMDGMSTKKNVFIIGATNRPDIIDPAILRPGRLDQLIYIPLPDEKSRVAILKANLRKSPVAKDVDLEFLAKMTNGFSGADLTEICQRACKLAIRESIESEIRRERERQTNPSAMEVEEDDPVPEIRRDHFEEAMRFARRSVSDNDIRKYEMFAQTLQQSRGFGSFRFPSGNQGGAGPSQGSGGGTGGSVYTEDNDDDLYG
Hits are given with their value; 0 = inactive; - = not tested or not shown; ! = repeats disagree. A selection: hits, their analogues and other compounds. The true share with any hit is near 2.7%.

SMILES | PfM18AAP inh | Wee1 stabilizer | RBBP9 inh | TNF death inh | L929 necroptosis | p97 inhibitor
COc1ccc(N2CCN(C(=S)NCCc3ccccc3)CC2)cc1 | 0 | 9.4 | 0 | 0 | 0 | 0
CCCn1c(SCC(=O)OCC)nc(C(F)(F)F)cc1=O | 0 | 0 | 0 | 0 | 0 | 0
O=C(Nc1cc2cccc([N+](=O)[O-])c2oc1=O)c1cccs1 | 0 | 0 | 0 | 0 | 0 | 0
COc1ccccc1-c1ccc(SCc2ccccc2)nn1 | 0 | 0 | 0 | 0 | 0 | 0
OCC[C@@H]1C[C@H](O)[C@@H](O)[C@@]2(Cc3ccccc3O2)O1 | 0 | - | - | - | - | -
CCN1CCN(C2=C(NS(=O)(=O)c3ccc(C)cc3)C(=O)c3ccccc3C2=O)CC1 | 31 | - | - | - | - | -
Cc1ncc([N+](=O)[O-])n1Cc1cccc(F)c1 | 0 | 0 | 0 | 0 | 0 | 0
C/C(=N\OC(=O)c1c(-c2ccccc2Cl)noc1C)c1nccs1 | 0 | 0 | 0 | 0 | 0 | 0
Cc1cccc(NC(=O)c2sc3nc(N)c(C#N)cc3c2N)c1 | 28.1 | 0 | 0 | 0 | 0 | 0
Cc1cccc(N2CSC3=C(C#N)C(c4ccc(C)o4)CC(=O)N3C2)c1 (centres undefined) | 33.2 | 0 | 0 | 0 | 0 | 17.3
CC1(C)CC(=O)C=C(NNC(=O)c2ccccc2)C1 | 41 | 0 | 0 | 0 | - | 0
Cc1cccc(-c2n[nH]c(=S)n2/N=C/C=C/c2ccco2)c1 | 0 | 0 | 0 | 0 | 0 | 0
COCCNC(=O)c1ccc2c(c1)ncn2-c1ccc(F)c(F)c1 | 0 | 0 | 0 | 0 | 75 | 0
Cc1cc(N/N=C/c2ccccc2O)c2ccccc2n1 | 0 | - | - | - | - | -
Oc1c(Br)cc(Br)cc1/C=N/Nc1ccc(Cl)nn1 | 40 | - | - | - | - | -
CCN1Cc2c(/C=C/c3ccccc3)nc3ccc(OC)cc3c2N(c2cccc(Cl)c2)C1 | 0 | 0 | 0 | 0 | 0 | 0
CC(=O)Nc1cccc(C(=O)OC(C(=O)c2ccc(C)cc2)c2ccccc2)c1 (centres undefined) | 0 | 0 | 0 | 0 | 0 | 0
Cc1cc(OC(=O)c2ccc(F)cc2)c([N+](=O)[O-])c(=O)[nH]1 | 0 | - | - | - | - | -
Cc1ccc2nc(-c3ccc(NC(=O)Cc4cccs4)cc3)[nH]c2c1 | 0 | 10 | 0 | 0 | 0 | 0
CN(C)C(=O)CNC(=O)CN1C(=O)NC2(CCCc3sccc32)C1=O (centres undefined) | 0 | - | - | - | - | -
CCOc1cc(C)c(S(=O)(=O)Nc2ccc(Cl)cn2)cc1C | 0 | 0 | 0 | 0 | 0 | 0
CCOc1cc(C(c2c(C)[nH][nH]c2=O)c2c(C)[nH][nH]c2=O)cc(Cl)c1O | 31.6 | - | - | - | - | -
Cc1ccc(-c2nnn(CC(=O)N(CC(=O)NC3CCCCC3)c3cnc4ccccc4c3)n2)o1 | 32 | 0 | 0 | 0 | 0 | 0
COc1cc(OC)c(C2CC(=O)N3CN(c4ccccc4C)CSC3=C2C#N)cc1OC (centres undefined) | 42.9 | 0 | 0 | 0 | 0 | 0
O=C1CC(c2ccccc2)Cc2nc3nc(C(F)(F)F)nn3cc21 (centres undefined) | 0 | 0 | 0 | 0 | 0 | 0
SMILES | PfM18AAP inh | Wee1 stabilizer | RBBP9 inh | TNF death inh | L929 necroptosis | p97 inhibitor
Cc1ncoc1C(=O)N1CCc2c([nH]c3ccccc23)C1C1CCCCC1 (centres undefined) | 0 | 0 | 0 | 0 | 0 | 0
CCOC(=O)C1ON2CCCCC2C1(O)C(F)(F)F (centres undefined) | 0 | 0 | 0 | 0 | 0 | 0
O=C(CNc1cccc2ccccc12)N/N=C/c1ccc(OC(=O)/C=C/c2ccco2)cc1 | 28 | 0 | 0 | 0 | - | 0
CCn1c(CCC(=O)O)nc2cc(S(=O)(=O)N(C)C)ccc21 | 0 | 0 | 0 | 0 | 0 | 0
O=C(Nc1ccccc1Cl)C1C(c2ccccc2)C1(Cl)Cl (centres undefined) | 0 | - | - | - | - | -
CCOC(=O)c1c(C)c(C(=O)Nc2ccc3c(c2)OCCO3)c(C)n1C | 0 | 9.2 | 0 | 0 | 0 | 0
O=[N+]([O-])c1ccc(C(O)CSC(=S)N2CCCCC2)cc1 (centres undefined) | 0 | - | - | - | - | -
O=C(NCc1c(Cl)cccc1Cl)c1ccc2nnsc2c1 | 0 | 0 | 0 | 58 | 0 | 0
COc1ccc(C(=O)NCCN2CCCC2)cc1[N+](=O)[O-] | 0 | - | - | - | - | -
CC(=O)Nc1c(S(=O)(=O)c2ccccc2)c2nc3ccccc3nc2n1Cc1ccccc1 | 0 | 0 | 0 | 0 | 0 | 0
COc1ccc(NC(=S)Nc2ccc3snnc3c2)cc1 | 30 | 0 | 0 | 0 | 0 | 0
O=C(COC(=O)c1ccc2ncsc2c1)NC(=O)c1ccccc1 | 31 | 0 | 0 | 0 | 0 | 0
COc1cc(/C=c2\sc3n(c2=O)CCCN=3)ccc1O | 0 | 0 | 0 | 0 | 0 | 0
Cc1ccc(S(=O)(=O)c2nc(Nc3ccccc3)sc2Cl)cc1 | 0 | 0 | 0 | 0 | 0 | 0
COc1ccc(-n2c(SCC(=O)N3CCCCC3)nc3ccccc3c2=O)cc1 | 0 | - | - | - | - | -
CC(=O)NC1=C(Nc2ccc(N(C)C)cc2)C(=O)c2ccccc2C1=O | 29 | - | - | - | - | -
Cc1cc(NC(=O)CCC(=O)N(CCC(C)C)C(C(=O)NC2CCCC2)c2ccccc2C)no1 (centres undefined) | 0 | - | - | - | - | -
CSc1sc(C(=O)N(C)C)c2c1S(=O)(=O)N(C)c1ccccc1-2 | 0 | 0 | 0 | 0 | 0 | 0
O=C(N/N=C/c1ccccc1Cl)c1[nH]c2ccc(Br)cc2c1-c1ccccc1 | 0 | 11 | 0 | 0 | 0 | 0
CC(=O)c1ccc(NC(=S)Nc2cccc3cnccc23)cc1 | 0 | 0 | 0 | 0 | 0 | 17.3
Cc1ccccc1NC(=O)CSC1=C(C#N)C(c2ccsc2)CC(=O)N1 (centres undefined) | 0 | 0 | 0 | 0 | 0 | 0
CC1=C(C#N)C(=O)N(C2CCS(=O)(=O)C2)C(=O)/C1=C\c1ccco1 (centres undefined) | 0 | 0 | 0 | 0 | 0 | 34
O=C(CS(=O)(=O)Cc1ccccc1)NCc1ccccc1Cl | 0 | - | - | - | - | -
c1ccc(CN=C2NN=C(c3cc4ccccc4o3)CS2)cc1 | 0 | 0 | 0 | 0 | 0 | 0
O=C(CCSc1ccccn1)c1ccccc1 | 55.0 | 0 | 0 | 0 | 0 | 0
SMILES | PfM18AAP inh | Wee1 stabilizer | RBBP9 inh | TNF death inh | L929 necroptosis | p97 inhibitor
O=C(O)c1cccc(-n2c(O)c(C=C3N=c4ccccc4=N3)sc2=S)c1 | 31 | 0 | 0 | 0 | 0 | 0
O=C(COC(=O)Cn1cnc2ccccc21)Nc1cc2c(cc1Cl)C(=O)c1ccccc1C2=O | 0 | 11 | 0 | 0 | 0 | 0
N#CC1=C(SCc2ccccc2)NC(=O)CC1c1ccc(O)cc1 (centres undefined) | 29 | 0 | 0 | 0 | 0 | 0
O=C(Nc1ccc(NC(=O)N2CCN(c3ccccc3O)CC2)cc1)N1CCN(c2ccccc2O)CC1 | 28.7 | - | - | - | - | -
CC[C@@H]1[C@H]2CCCC(=O)N3CC[C@@H](C[C@@H]1Nc1ccccc1)[C@@H]23 | 0 | - | - | - | - | -
COc1ccc(NC(=O)CO/N=C2\CCCc3nonc32)cc1 | 0 | 0 | 0 | 0 | 0 | 0
O=c1c2ccccc2ncn1Cc1ccc(Cl)c(Cl)c1 | 0 | - | - | - | - | -
CC1CCN(CCNC(=O)c2ccc(NC(=O)C3CCCO3)cc2)CC1 (centres undefined) | 0 | 9.3 | 0 | 0 | 0 | 0
